Experimental data from different studies.
Each line is one published result; the experiments were not run side by side. Values after ≈ are worked out from the molar mass of the structure shown.

With `O=C1O[C@H]([C@@H](O)CO)C(O)=C1O` the IC50 was 62.8 µM (ABTS scavenging, absorbance).
For `CCCCCCCCC1NCCc2cc(O)c(O)cc21` (stereo not drawn), the IC50 was 47.5 µM (ABTS scavenging; 10 min, dark).
For `O=C1O[C@H]([C@@H](O)CO)C(O)=C1O`, the IC50 was 4.24 µg/mL (ABTS scavenging).
`Oc1cc2c(cc1O)C(Cc1ccccc1)NCC2` (stereo not drawn) gave an IC50 of 8.14 µM (ABTS scavenging; 10 min, dark).
The inhibition of `CCCCCCCCCCCCCCCCCCOc1ccccc1CC(=O)OCC[N+]1(C)CCCC1` is reported as 93.2% (NCI-H522; cell growth or viability, SRB; 10 µM).
`C[C@@H]1[C@H](O)[C@@H](C)/C=C/C=C/C=C/C=C/C=C/C=C/C=C/[C@H](O[C@@H]2O[C@H](C)[C@@H](O)[C@H](N)[C@@H]2O)C[C@@H]2O[C@](O)(C[C@@H](O)C[C@@H](O)[C@H](O)CC[C@@H](O)C[C@@H](O)CC(=O)O[C@H]1C)C[C@H](O)[C@H]2C(=O)O` has an IC50 of 0.6 µM (Leishmania donovani; parasite growth; THP-1; 72 h, intracellular, amastigote).
The IC50 of `COc1cccc(C2NCCc3cc(O)c(O)cc32)c1` (stereo not drawn) is reported as 11.2 µM (ABTS scavenging; 10 min, dark).
`O=C1O[C@H]([C@@H](O)CO)C(O)=C1O` has an IC50 of 54.5 µg/mL (ABTS scavenging; 20 min).
`CCCCCCCCCCCCCCCCOP(=O)([O-])OCC[N+](C)(C)C` has an IC50 of 3.78 µM (Leishmania donovani; parasite growth; THP-1; 72 h, intracellular, amastigote).
The EC50 of `CN1CCN(S(=O)(=O)c2ccc(-c3ccc4nncc(Nc5ncc(Cl)cn5)c4c3)cc2)CC1` is reported as 0.035 µg/mL (≈ 0.0706 µM) (Leishmania donovani; parasite growth; intracellular, amastigote).
With `Oc1cc2c(cc1O)C(CCc1ccccc1)NCC2` (stereo not drawn) the IC50 was 8.09 µM (ABTS scavenging; 10 min, dark).
With `CCOc1ccc(Nc2c3c(nc4ccccc24)CCC3)cc1` the IC50 was 0.78 µM (Leishmania donovani; parasite growth; THP-1; 72 h, intracellular, amastigote).
The inhibition of `CCCCCCCCCCCCCCCCCCOc1ccccc1CC(=O)OCC[N+]1(C)CCCCC1` is reported as 66.7% (NCI-H522; cell growth or viability, SRB; 10 µM).
The IC50 of `c1ccc(Oc2ccc(Nc3c4c(nc5ccccc35)CCC4)cc2)cc1` is reported as 0.57 µM (Leishmania donovani; parasite growth; THP-1; intracellular, amastigote).
For `O=C(O)CCC(=O)OCCN(Cc1ccc(Oc2ccc([N+](=O)[O-])cc2)cc1)C(=O)C(Cl)Cl`, the IC50 was 2.68 µM (Leishmania donovani; parasite growth, resazurin; 72 h, promastigote).
